Screening data from PubChem.
SUMO1 PPI mod: alters human SUMO1 binding to SIM partners; P63165; SUMO1 binding to a labelled peptide, TR-FRET, 1 h; inhibition, % at 20 µM; 0.33% of 360,000 active; AID 602429; in the data active means inhibition above about 37%
Rpn11 inh: inhibitors of human proteasome Rpn11; 0.59% of 360,000 active; human 26S proteasome, Ub4-pepOG fluorescence polarization; 20S core pre-blocked with epoxomicin; inhibition, % at 20 µM;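 active means inhibition at 20 µM, scaled to each plate's controls, above about 33%, limit read from the data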
CSN inh: CSN deneddylation inhibition | 0.38% of 360,000 active | Q92905 | inhibition, % at 12.5 µM | Purified CSN, SCF-Nedd8-OG deneddylation, fluorescence polarization | AID 651999;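 active means pattern-corrected inhibition above about 35%, with an unprinted fluorescence ratio check between 0.5 and 1.5, limit read from the data, passing the limit was not always enough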;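 further: 0% = enzyme with substrate and 100% = substrate without enzyme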
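Material: purified human Csn5 enzyme expressed in HEK293T cells / Medium: Tris buffer pH 7.5, NaCl, DTT, Tween-20, trehalose, ovalbumin / Compound dosing: 12.5 µM single point / Schedule: 90 min incubation of compound, enzyme and substrate at room temperature / Signal: fluorescence polarization of the substrate / Control set: no-enzyme wells high, enzyme-with-substrate wells low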
DNMT1 inh: inhibitors of human DNMT1; P26358; DNMT1 molecular beacon, Hinp1I cleavage, fluorescence; inhibition (reported as % activation of signal), % at 10 µM; 0.83% of 360,000 active; AID 588458; in the data active means inhibition above about 50%
MT1-MMP act inh: MT1-MMP (human) activation inhibition. 0.061% of 360,000 active. P50281. HT1080 RFP-PRO-GFP cells, GFP/RFP ratio fluorescence, overnight; percent of plate control window, DMSO zero. GFP/RFP ratio change, % at 20 µM. AID 651647;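 active means GFP/RFP ratio change of at least 30% with cell ATP level not reduced by more than half and red fluorescence within 50% of control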
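Test system: HT1080 RFP-PRO-GFP cells; Benchmarks: DMSO and RFP-L50D-GFP cell wells; Timing: cells overnight before dosing, compound overnight, 37 °C, 5% CO2; Compound: one 20 µM compound dose with 1% DMSO; Read-out: GFP/RFP fluorescence ratio.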
SKN-1 block: inhibitors of C. elegans SKN-1; inhibition, % at 21.8 µM; AID 624304; C. elegans VP596 Pgst-4::GFP/RFP ratio, acrylamide-induced, 24 h; 0.49% of 360,000 active;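 active means interference check ratio from 0.5 to 1.5 plus GFP to RFP signal ratio inhibition reaching or exceeding a fixed threshold, cut at about 30% in these data, passing the limit was not always enough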
DNMT1 inh conf: DNMT1 inhibition confirmation, single concentration | 8% of 2,300 active | shares compounds with DNMT1 inh | AID 602385 | DNMT1 molecular beacon HinP1I cleavage, fluorescence | inhibition, % at 10 µM;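 active means average inhibition of at least 30% in the single-concentration confirmation test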
Beacon interf: counter-screen for DNMT1 inhibitors: spectral interference; shares compounds with DNMT1 inh; DNMT1 molecular beacon spectral interference counterscreen, fluorescence 485/520; activation (fluorescence interference), % at 10 µM; 1% of 2,300 active;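 active means activation of at least 30% at 10 µM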;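 further: DNMT1 catalytic domain with a HinP1I cleavage step and a FAM/dabcyl DNA beacon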
Active calls of the source: *. Shown are actives, neighbours in structure and some others; about 2.3% of the full set was active somewhere.

COc1ccc(C(CC(=O)N2CCCC(C)C2)c2c(OC)cc(OC)c3c(-c4ccccc4)cc(=O)oc23)cc1 (stereo not drawn) was read as SUMO1 PPI mod 8.4, Rpn11 inh 3.4, CSN inh 26.1, DNMT1 inh 89.1*, MT1-MMP act inh -2.9, SKN-1 block -1.6, DNMT1 inh conf 0.9 and Beacon interf -5.2.
Screening CC(C)[C@H](NC(=O)Cc1ccccc1)C(=O)OCc1cc(=O)n2c(n1)sc1ccccc12 returned SUMO1 PPI mod 2.7, Rpn11 inh -4.4, CSN inh 12.2, DNMT1 inh 88.0*, MT1-MMP act inh -2.4, SKN-1 block -3.0, DNMT1 inh conf 2.7 and Beacon interf 2.7.
For CN1CCc2c(sc(N)c2C(=O)c2ccc(Cl)cc2)C1 the results were SUMO1 PPI mod -8.1, CSN inh 23.6, DNMT1 inh -9.0, MT1-MMP act inh -11.2 and SKN-1 block -3.4.
`CC(C)Cn1c(N)c(C(=O)COC(=O)c2cc(-c3ccccc3)nc3ccccc23)c(=O)n(C)c1=O` gave SUMO1 PPI mod -28.9, Rpn11 inh 5.4, CSN inh -2.4, DNMT1 inh -15.6, MT1-MMP act inh 5.2 and SKN-1 block 0.2.
COc1cccc(C2CC3(CC(C)(C)NC(=S)N3)Oc3cc(O)ccc32)c1 (stereo not drawn) was read as SUMO1 PPI mod 2.5, Rpn11 inh -8.7, CSN inh -0.6, DNMT1 inh 9.5, MT1-MMP act inh 17.2 and SKN-1 block 6.7.
`Cc1sc2nc3c(SC(C)C(=O)O)cc(C(=O)c4ccccc4O)cn3c(=O)c2c1C` (stereo not drawn) gave SUMO1 PPI mod 17.7, Rpn11 inh 5.6, CSN inh 2.1, DNMT1 inh -5.4, MT1-MMP act inh 0.2 and SKN-1 block -0.3.
For COc1cccc2cc(C(C)=O)c(=O)oc12 the results were SUMO1 PPI mod -23.4, Rpn11 inh -1.5, CSN inh 1.9, DNMT1 inh 5.5, MT1-MMP act inh -4.1 and SKN-1 block 3.7.
CC1=C(C(=O)N2CCCCCC2)CC(CC(=O)NC2CCCC2)C(=O)N1Cc1ccc(F)cc1 (stereo not drawn) was read as SUMO1 PPI mod -0.3, CSN inh 0.0, MT1-MMP act inh 7.3 and SKN-1 block 7.3.
For O=C(CSc1ccsc1[N+](=O)[O-])Nc1cccc(F)c1 the results were SUMO1 PPI mod -3.6, Rpn11 inh -16.2, CSN inh 12.7, DNMT1 inh 95.6*, MT1-MMP act inh -5.9, SKN-1 block -6.5, DNMT1 inh conf 10.3 and Beacon interf -0.4.
COc1cccc(C(NC(C)=O)c2nc(-c3ccc4ccccc4c3)cs2)c1 (stereo not drawn) was read as SUMO1 PPI mod -21.5, Rpn11 inh 4.3, CSN inh 4.8, DNMT1 inh -6.0, MT1-MMP act inh -5.5 and SKN-1 block 14.4.
O=C(O)c1ccc2c(c1)C(=O)/C(=C\c1ccco1)C2=O was read as SUMO1 PPI mod 4.8, Rpn11 inh -9.5, CSN inh 27.8, DNMT1 inh 79.8*, MT1-MMP act inh -2.4, SKN-1 block 0.6, DNMT1 inh conf 5.9 and Beacon interf -0.5.
CCOc1ccc2noc3c2c1C(=O)c1ccccc1-3 was read as SUMO1 PPI mod -17.1, Rpn11 inh -212.0, CSN inh -72.0, DNMT1 inh active, MT1-MMP act inh -79.0, SKN-1 block -58.2, DNMT1 inh conf 139.6* and Beacon interf 134.4*.
For CCCc1nc2ccc(Cl)cn2c1Cc1ccccc1 the results were SUMO1 PPI mod 0.3, Rpn11 inh -13.3, CSN inh -1.6, DNMT1 inh 5.4, MT1-MMP act inh -0.9 and SKN-1 block 16.1.
CCCCn1nnnc1NCc1ccc(N2CCCC2)cc1 was read as SUMO1 PPI mod -3.6, Rpn11 inh 6.9, CSN inh 6.6, DNMT1 inh 69.7*, MT1-MMP act inh -3.8, SKN-1 block 25.4, DNMT1 inh conf 2.0 and Beacon interf 0.1.
COc1ccc(CCn2c(C3CCCCC3)nc3c(c(=O)c4ccccc4n3C)c2=O)cc1OC was read as SUMO1 PPI mod 40.8*, Rpn11 inh -3.8, CSN inh 1.6, DNMT1 inh 63.2*, MT1-MMP act inh -5.0, SKN-1 block -3.2, DNMT1 inh conf -1.5 and Beacon interf 1.8.
`O=C(COC(=O)c1ccc(Br)o1)Nc1ncc([N+](=O)[O-])s1` gave SUMO1 PPI mod 4.2, Rpn11 inh 2.6, CSN inh 17.6, DNMT1 inh 71.2*, MT1-MMP act inh -3.4, SKN-1 block -30.6, DNMT1 inh conf 18.9 and Beacon interf -4.1.
For CC1(C(=O)NCc2ccccc2)CSCC(=O)N1Cc1cccs1 (stereo not drawn) the results were SUMO1 PPI mod 2.1, CSN inh -2.9, MT1-MMP act inh 3.0 and SKN-1 block 8.3.
`O=C(Nc1ccccc1)OCc1cnc(Cl)s1` gave SUMO1 PPI mod -3.5, Rpn11 inh 4.2, CSN inh -5.6, DNMT1 inh -0.9, MT1-MMP act inh 3.5 and SKN-1 block 2.7.
Screening Nc1ccc(N(c2ccccc2)c2ccc(N)cc2)cc1 returned SUMO1 PPI mod -14.6, Rpn11 inh 12.1, CSN inh 0.3, DNMT1 inh 61.8*, MT1-MMP act inh -4.3, SKN-1 block -7.9, DNMT1 inh conf -0.6 and Beacon interf 0.1.
`Cc1nc2ccccc2n1CC(=O)NN` gave SUMO1 PPI mod 21.3, Rpn11 inh -1.5, CSN inh 4.0, DNMT1 inh 73.7*, MT1-MMP act inh 0.7, SKN-1 block 8.0, DNMT1 inh conf 1.5 and Beacon interf 4.0.
